The source of these data is ChEMBL document CHEMBL3576820, “Discovery of benzimidazole oxazolidinediones as novel and selective nonsteroidal mineralocorticoid receptor antagonists” (ACS Med Chem Lett, 2015).

As a reminder, the bioavailability is dose-corrected exposure relative to a reference, in per cent. A higher bioavailability goes with good availability. What is called IC50 is the concentration at which inhibition is half-maximal.

The source made the active and inactive calls. The calls are words filed in the database; no cut-off is given here.

The first series has as its system Rattus norvegicus. Description: Dose normalized AUC in Wistar han rat at 2 mg/kg, po. The format is ADME, organism-based. The note with it: in vivo. In short, it runs like this:
(§1)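 Wistar Han rats. IV dose 1 mg/kg in DMSO/PEG200/water (10:60:30), n=2. Oral dose 2 mg/kg in imwitor/tween (1:1) by gavage, n=3. Values are averages. Derived: F%, plasma clearance, Vdss, terminal half-life and oral AUC normalized to dose.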
Turning to `C[C@H](c1ccc(F)cc1)N1C(=O)O[C@](Cc2ccccc2)(c2nc3c(C(F)(F)F)cccc3[nH]2)C1=O`, the AUC/dose is 0.067 µM·kg·h/mg.

System in the next series: not listed separately
Briefly: Terminal half life in Wistar han rat at 2 mg/kg, po and 1 mg/kg, iv. The class given is ADME, organism-based. The note with it: in vivo, read-out: beta t1/2 (converted). The method, boiled down: as §1
As to `C[C@H](c1ccc(F)cc1)N1C(=O)O[C@](Cc2ccccc2)(c2nc3c(C(F)(F)F)cccc3[nH]2)C1=O`, the half-life was 2.4 h.

The target in the next series is T1, Mineralocorticoid receptor (Homo sapiens) (UniProt P08235).
T1 sequence (whole entry): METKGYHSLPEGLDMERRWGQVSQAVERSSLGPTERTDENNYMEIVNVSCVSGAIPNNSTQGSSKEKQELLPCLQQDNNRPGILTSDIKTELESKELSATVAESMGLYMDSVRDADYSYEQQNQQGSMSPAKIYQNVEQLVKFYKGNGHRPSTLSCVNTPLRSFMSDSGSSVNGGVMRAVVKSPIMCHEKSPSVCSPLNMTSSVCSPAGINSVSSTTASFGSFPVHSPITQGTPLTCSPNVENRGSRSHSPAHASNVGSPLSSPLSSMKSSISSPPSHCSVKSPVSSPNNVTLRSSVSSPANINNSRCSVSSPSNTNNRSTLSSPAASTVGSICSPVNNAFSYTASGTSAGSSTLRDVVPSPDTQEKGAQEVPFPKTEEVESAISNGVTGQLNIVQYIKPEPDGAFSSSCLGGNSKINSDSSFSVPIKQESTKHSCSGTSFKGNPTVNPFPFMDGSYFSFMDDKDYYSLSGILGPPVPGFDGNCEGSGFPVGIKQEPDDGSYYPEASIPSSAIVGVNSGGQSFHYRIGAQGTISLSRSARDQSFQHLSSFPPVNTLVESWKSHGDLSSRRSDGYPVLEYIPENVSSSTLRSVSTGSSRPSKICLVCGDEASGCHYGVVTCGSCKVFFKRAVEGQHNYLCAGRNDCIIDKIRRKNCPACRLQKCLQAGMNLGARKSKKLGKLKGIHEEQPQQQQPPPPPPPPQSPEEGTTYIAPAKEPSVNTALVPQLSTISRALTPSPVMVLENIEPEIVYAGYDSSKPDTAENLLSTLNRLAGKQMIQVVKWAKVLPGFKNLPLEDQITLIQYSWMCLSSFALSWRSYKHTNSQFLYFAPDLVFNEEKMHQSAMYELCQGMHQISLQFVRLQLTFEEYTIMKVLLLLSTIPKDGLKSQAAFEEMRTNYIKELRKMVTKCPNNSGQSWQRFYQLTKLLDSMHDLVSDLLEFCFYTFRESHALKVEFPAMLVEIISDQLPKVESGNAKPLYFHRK
Briefly: Agonist activity at human mineralocorticoid receptor by cell-based assay.
Conditions: not given
As to `C[C@H](c1ccc(F)cc1)N1C(=O)O[C@](Cc2ccccc2)(c2nc3c(C(F)(F)F)cccc3[nH]2)C1=O`, the result was inactive.

For `C[C@H](c1ccc(F)cc1)N1C(=O)O[C@](Cc2ccccc2)(c2nc3c(-c4cccnc4)cccc3[nH]2)C1=O`, the result was inactive.

In the case of `C[C@H](c1ccc(F)cc1)N1C(=O)O[C@](Cc2ccccc2)(c2nc3c(-c4cncnc4)cccc3[nH]2)C1=O`, the result was inactive.

Consider `CC(=O)S[C@@H]1CC2=CC(=O)CC[C@]2(C)[C@H]2CC[C@@]3(C)[C@@H](CC[C@@]34CCC(=O)O4)[C@H]12`, for which the outcome was inactive.

System in a further series: not listed separately
Description: Plasma protein binding in human. The format is ADME, cell-free. The note with it: read-out: PPB.
With `C[C@H](c1ccc(F)cc1)N1C(=O)O[C@](Cc2ccccc2)(c2nc3c(C(F)(F)F)cccc3[nH]2)C1=O`, the fraction unbound was < 0.01.

System in another series: not listed separately
Briefly: Plasma clearance in Wistar han rat at 2 mg/kg, po and 1 mg/kg, iv. The class given is ADME, organism-based.
Conditions: not given
In short, it runs like this: as §1
`C[C@H](c1ccc(F)cc1)N1C(=O)O[C@](Cc2ccccc2)(c2nc3c(C(F)(F)F)cccc3[nH]2)C1=O` had a clearance of 23 mL/min/kg.

System in a further series: not listed separately
Briefly: Volume of distribution at steady state in Wistar han rat at 2 mg/kg, po and 1 mg/kg, iv. The class given is ADME, organism-based. The note with it: in vivo, read-out: Vdss. In short, it runs like this:
as §1
As for `C[C@H](c1ccc(F)cc1)N1C(=O)O[C@](Cc2ccccc2)(c2nc3c(C(F)(F)F)cccc3[nH]2)C1=O`, the Vd amounted to 3.4 L/kg.

A further series concerns Rattus norvegicus. Description: Natriuretic activity in WKY rat at 30 to 100 mg/kg, po measured over 6 hrs. The format is functional, organism-based.
Conditions: not given
For `CC(=O)S[C@@H]1CC2=CC(=O)CC[C@]2(C)[C@H]2CC[C@@]3(C)[C@@H](CC[C@@]34CCC(=O)O4)[C@H]12`, the result was Active.

System in a further series: not listed separately
Briefly: Plasma protein binding in rat. The class given is ADME, cell-free. The note with it: read-out: PPB.
On to `C[C@H](c1ccc(F)cc1)N1C(=O)O[C@](Cc2ccccc2)(c2nc3c(C(F)(F)F)cccc3[nH]2)C1=O`, for which the fraction unbound is < 0.01.

System in the next series: not listed separately
Briefly: Fraction unbound in 10% rat plasma. The class given is ADME, cell-free. The note with it: 10% plasma. In short, it runs like this: (§2)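 Free fraction measured in the presence of 10% plasma (human or rat), taken as correlating with the free fraction in whole plasma.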
The compound `C[C@H](c1ccc(F)cc1)N1C(=O)O[C@](Cc2ccccc2)(c2nc3c(C(F)(F)F)cccc3[nH]2)C1=O` displayed a fraction unbound of 0.005.

System in another series: not listed separately
Briefly: Oral bioavailability in Wistar han rat at 2 mg/kg. The class given is ADME, organism-based. The note with it: in vivo. The method, boiled down:
as §1
`C[C@H](c1ccc(F)cc1)N1C(=O)O[C@](Cc2ccccc2)(c2nc3c(C(F)(F)F)cccc3[nH]2)C1=O` displayed a bioavailability of 44%.

Another series concerns the target T2, Mineralocorticoid receptor (Homo sapiens, UniProt P08235).
T2 sequence (P08235 whole entry): T1 sequence (whole entry)
Description: Antagonist activity at human mineralocorticoid receptor overexpressed in CHOK1 cells assessed as inhibition of aldosterone-induced protein interaction with coactivator peptide after 6 hrs by luminescence assay. The class given is cell-based, CHO-K1.
Conditions: not given
On to `C[C@H](c1ccc(F)cc1)N1C(=O)O[C@](Cc2ccccc2)(c2nc3c(C(F)(F)F)cccc3[nH]2)C1=O`, for which the IC50 came to 150 nM.

Turning to `C[C@H](c1ccc(F)cc1)N1C(=O)O[C@](Cc2ccccc2)(c2nc3c(-c4cccnc4)cccc3[nH]2)C1=O`, the IC50 was 170 nM.

On to `C[C@H](c1ccc(F)cc1)N1C(=O)O[C@](Cc2ccccc2)(c2nc3c(-c4cncnc4)cccc3[nH]2)C1=O`, for which the IC50 was 370 nM.

System in a further series: not listed separately
Description: Fraction unbound in 10% human plasma. The class given is ADME, cell-free. The note with it: 10% plasma. In short, it runs like this: as §2
For `C[C@H](c1ccc(F)cc1)N1C(=O)O[C@](Cc2ccccc2)(c2nc3c(C(F)(F)F)cccc3[nH]2)C1=O`, the fraction unbound is 0.002.

System in a further series: not listed separately
Description: Metabolic stability in human liver microsomes assessed as compound remaining at 1 uM after 0.5 hrs. The class given is ADME. The note with it: read-out: Stability. (In general: Microsomes from liver hold many membrane-bound enzymes, among them those of drug oxidation.)
Turning to `C[C@H](c1ccc(F)cc1)N1C(=O)O[C@](Cc2ccccc2)(c2nc3c(C(F)(F)F)cccc3[nH]2)C1=O`, the remaining at 0.5 h, 1 µM came to 77%.

In the case of `C[C@H](c1ccc(F)cc1)N1C(=O)O[C@](Cc2ccccc2)(c2nc3c(-c4cccnc4)cccc3[nH]2)C1=O`, the remaining at 0.5 h, 1 µM worked out at 38%.

In the case of `C[C@H](c1ccc(F)cc1)N1C(=O)O[C@](Cc2ccccc2)(c2nc3c(-c4cncnc4)cccc3[nH]2)C1=O`, the remaining at 0.5 h, 1 µM turned out to be 30%.

The target of a further series is T3, Progesterone receptor (Homo sapiens) (UniProt P06401).
T3 sequence (whole entry): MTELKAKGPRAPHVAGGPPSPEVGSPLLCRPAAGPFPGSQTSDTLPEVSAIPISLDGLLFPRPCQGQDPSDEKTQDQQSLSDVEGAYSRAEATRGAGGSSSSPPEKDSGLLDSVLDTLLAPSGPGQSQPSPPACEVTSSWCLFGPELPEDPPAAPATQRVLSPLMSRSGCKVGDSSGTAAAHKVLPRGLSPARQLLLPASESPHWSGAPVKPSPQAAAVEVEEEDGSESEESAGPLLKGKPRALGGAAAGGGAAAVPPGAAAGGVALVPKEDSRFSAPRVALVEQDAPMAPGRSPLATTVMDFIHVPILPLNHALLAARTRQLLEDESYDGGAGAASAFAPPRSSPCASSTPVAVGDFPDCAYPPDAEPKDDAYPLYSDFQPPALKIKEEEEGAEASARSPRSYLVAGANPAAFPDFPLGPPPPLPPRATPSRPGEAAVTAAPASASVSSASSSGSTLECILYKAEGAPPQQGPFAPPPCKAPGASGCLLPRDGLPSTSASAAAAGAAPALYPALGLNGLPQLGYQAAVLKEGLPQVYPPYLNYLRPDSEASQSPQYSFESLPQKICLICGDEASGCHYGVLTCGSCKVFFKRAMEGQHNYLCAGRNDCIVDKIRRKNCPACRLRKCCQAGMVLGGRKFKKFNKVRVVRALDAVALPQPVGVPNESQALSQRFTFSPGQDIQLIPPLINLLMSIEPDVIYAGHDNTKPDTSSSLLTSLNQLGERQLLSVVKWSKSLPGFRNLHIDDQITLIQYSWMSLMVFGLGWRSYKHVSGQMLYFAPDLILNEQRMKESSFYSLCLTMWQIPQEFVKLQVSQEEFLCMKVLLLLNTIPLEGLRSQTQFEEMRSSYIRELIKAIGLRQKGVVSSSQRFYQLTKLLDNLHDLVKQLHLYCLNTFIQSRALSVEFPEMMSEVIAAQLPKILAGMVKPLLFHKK
Description: Agonist activity at human progesterone receptor beta by cell-based assay.
Conditions: not given
Consider `C[C@H](c1ccc(F)cc1)N1C(=O)O[C@](Cc2ccccc2)(c2nc3c(C(F)(F)F)cccc3[nH]2)C1=O`, for which the result was inactive.

On to `C[C@H](c1ccc(F)cc1)N1C(=O)O[C@](Cc2ccccc2)(c2nc3c(-c4cccnc4)cccc3[nH]2)C1=O`, for which the result was inactive.

`C[C@H](c1ccc(F)cc1)N1C(=O)O[C@](Cc2ccccc2)(c2nc3c(-c4cncnc4)cccc3[nH]2)C1=O`: the result was inactive.

In the case of `CC(=O)S[C@@H]1CC2=CC(=O)CC[C@]2(C)[C@H]2CC[C@@]3(C)[C@@H](CC[C@@]34CCC(=O)O4)[C@H]12`, the outcome was inactive.

System in a further series: not listed separately
Description: Metabolic stability in rat liver microsomes assessed as compound remaining at 1 uM after 0.5 hrs. The class given is ADME. The note with it: read-out: Stability.
Turning to `C[C@H](c1ccc(F)cc1)N1C(=O)O[C@](Cc2ccccc2)(c2nc3c(C(F)(F)F)cccc3[nH]2)C1=O`, the remaining at 0.5 h, 1 µM came to 51%.

Consider `C[C@H](c1ccc(F)cc1)N1C(=O)O[C@](Cc2ccccc2)(c2nc3c(-c4cccnc4)cccc3[nH]2)C1=O`, for which the remaining at 0.5 h, 1 µM was found to be 26%.

Take `C[C@H](c1ccc(F)cc1)N1C(=O)O[C@](Cc2ccccc2)(c2nc3c(-c4cncnc4)cccc3[nH]2)C1=O`: the remaining at 0.5 h, 1 µM is 19%.

A further series concerns the target T4, Estrogen receptor (Homo sapiens) (UniProt P03372).
T4 sequence (whole entry): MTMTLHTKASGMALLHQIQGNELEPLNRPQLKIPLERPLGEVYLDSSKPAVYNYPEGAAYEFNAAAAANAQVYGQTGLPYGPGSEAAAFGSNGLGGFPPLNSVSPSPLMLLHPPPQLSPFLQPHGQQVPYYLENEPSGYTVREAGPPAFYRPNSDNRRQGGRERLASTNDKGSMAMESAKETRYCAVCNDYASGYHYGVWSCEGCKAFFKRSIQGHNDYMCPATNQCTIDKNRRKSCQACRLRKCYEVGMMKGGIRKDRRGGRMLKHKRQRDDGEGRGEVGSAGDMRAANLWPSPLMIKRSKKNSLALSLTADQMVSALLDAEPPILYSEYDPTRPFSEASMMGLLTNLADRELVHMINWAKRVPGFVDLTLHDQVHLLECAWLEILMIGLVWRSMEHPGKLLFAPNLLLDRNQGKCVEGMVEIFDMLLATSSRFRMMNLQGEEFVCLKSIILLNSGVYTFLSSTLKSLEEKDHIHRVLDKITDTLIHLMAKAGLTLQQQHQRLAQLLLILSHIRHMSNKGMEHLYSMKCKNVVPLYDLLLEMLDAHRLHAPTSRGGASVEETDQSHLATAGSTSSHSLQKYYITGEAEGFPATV
Briefly: Agonist activity at human estrogen receptor alpha by cell-based assay.
Conditions: not given
In the case of `C[C@H](c1ccc(F)cc1)N1C(=O)O[C@](Cc2ccccc2)(c2nc3c(C(F)(F)F)cccc3[nH]2)C1=O`, the outcome was inactive.

Consider `C[C@H](c1ccc(F)cc1)N1C(=O)O[C@](Cc2ccccc2)(c2nc3c(-c4cccnc4)cccc3[nH]2)C1=O`, for which the outcome was inactive.

Consider `C[C@H](c1ccc(F)cc1)N1C(=O)O[C@](Cc2ccccc2)(c2nc3c(-c4cncnc4)cccc3[nH]2)C1=O`, for which the result was inactive.

For the compound `CC(=O)S[C@@H]1CC2=CC(=O)CC[C@]2(C)[C@H]2CC[C@@]3(C)[C@@H](CC[C@@]34CCC(=O)O4)[C@H]12`, the outcome was inactive.
